Screens (PubChem BioAssay)
Shown are actives, neighbours in structure and some others; about 9.6% of the full set was active somewhere.
HCT116 PTEN-null: suppresses growth of cells with PTEN deletion; viability, % at 10 µM; HCT116 PTEN-null viability, CellTiter-Glo, 60 h; active compounds read low; 1.2% of 140,000 active;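 active means viability at or below a set limit, 4 SD under the median of all tested compounds, cut at about 3.7% in these data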;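 further: PTEN knockout HCT116 line with beta catenin targeted HCT116 as companion control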
L major viab: Leishmania major promastigote growth inhibition | Leishmania major promastigotes, resazurin fluorescence viability | 9% of 200,000 active | inhibition, % at 10 µM | AID 1063; in the data active means inhibition above about 50%;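 further: promastigotes grown with compound for 44 hours at 28 °C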
HCT116 bCat-KO: beta-catenin-lacking colon tumor cell growth suppression | 1.5% of 140,000 active | HCT116 beta-catenin knockout viability, CellTiter-Glo, 60 h; active compounds read low | viability, % at 10 µM | AID 818;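 active means viability at or under a set limit, the compound median less 4 SD, cut at about 6% in these data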
PMI act: phosphomannose isomerase (human) activation; P34949; purified human PMI, coupled resazurin fluorescence, 20 min; active compounds read high; 1 = vehicle control, 0 substrate-free wells; activation factor at 20 µM; 0.005% of 190,000 active;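 active means activation factor of 2 or more at 20 µM, relative to plate controls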
Target sequence (P34949 whole entry, looked up): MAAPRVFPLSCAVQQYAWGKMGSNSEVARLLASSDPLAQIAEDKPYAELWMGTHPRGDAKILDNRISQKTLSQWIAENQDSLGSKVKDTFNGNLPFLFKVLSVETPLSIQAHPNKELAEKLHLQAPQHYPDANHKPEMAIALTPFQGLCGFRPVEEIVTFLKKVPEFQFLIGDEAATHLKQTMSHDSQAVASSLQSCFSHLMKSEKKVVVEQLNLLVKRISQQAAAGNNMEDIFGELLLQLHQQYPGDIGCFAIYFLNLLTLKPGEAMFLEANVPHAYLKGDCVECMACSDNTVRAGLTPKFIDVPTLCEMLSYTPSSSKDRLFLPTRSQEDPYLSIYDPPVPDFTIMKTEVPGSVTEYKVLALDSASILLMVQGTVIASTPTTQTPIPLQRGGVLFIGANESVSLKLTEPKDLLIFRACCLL
PMI act hi M6P: increases human PMI activity with near-saturating mannose 6-phosphate; activation factor at 20 µM; 0.34% of 190,000 active; P34949; coupled PMI enzyme assay, resazurin fluorescence, 20 min; active compounds read high; 1 = untreated enzyme, 0 = substrate-free blank;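 active means activation factor of 2 or more at 20 µM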
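Test system: Human PMI in coupled enzyme assay | Input: 15 ng/mL PMI | Medium: HEPES-buffered pH 7.4 with magnesium and detergent | Compound: One concentration, 20 µM, in 1% DMSO | Incubation: Enzyme reaction with compound 20 min at room temperature | Detection: Diaphorase-driven resazurin-to-resorufin fluorescence, excitation 544, emission 590 nm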
A number is an active result; . = inactive; / = no result given.

SMILES	HCT116 PTEN-null	L major viab	HCT116 bCat-KO	PMI act	PMI act hi M6P
O=C(Nc1nc2c(s1)CN(Cc1ccccc1)CC2)c1c(F)cccc1F	/	.	/	.	.
O=C(C1=C[C@H](C2CC2)C[C@H](OCc2ccc(CO)cc2)O1)N1CCN(Cc2ccc3c(c2)OCO3)CC1	/	.	/	.	.
Cc1cccc(OCCCN2CCCCCC2)c1	.	98	.	.	.
Cc1cccc(Cn2c(Cc3ccccc3)nc3ccccc32)c1	.	92	.	.	.
Cc1ccc2[nH]c(=O)c(CN(CCCN3CCOCC3)Cc3nnnn3C3CCCC3)cc2c1	.	.	.	.	.
CN(C)c1ccc(/C=C2\CCC/C(=C\c3ccccc3)C2=O)cc1	.	.	.	.	.
Cc1ccc(C(=O)C(C)N2C(=O)NC(C)(c3ccccc3)C2=O)cc1 (stereo unspecified)	/	.	/	.	.
O=C(CSc1ccc(-c2ccco2)nn1)c1ccccc1	.	.	.	.	.
NC(=O)C1CCN(C2=C(Cl)C(=O)c3ccccc3C2=O)CC1	.	99	5.7	.	.
c1ccc(OCCN2CCN(Cc3nc(-c4ccc5c(c4)OCO5)no3)CC2)cc1	/	68	/	.	.
CCOC(=O)c1c(NC(=O)CC2Nc3ccccc3NC2=O)sc(C)c1C (stereo unspecified)	.	58	.	.	.
COc1ccccc1C(CC(=O)Nc1ccc(C)c(C)c1)c1ccc(OC(C)C)cc1 (stereo unspecified)	.	51.1	.	.	.
NC(=O)COC(=O)CC12CC3CC(CC(Br)(C3)C1)C2	/	.	/	.	.
COC(=O)c1cc(Br)c(=O)n(-c2cc(C)on2)c1	.	.	.	.	.
CCC1C/C(=C\c2cccnc2)C(=O)/C(=C/c2cccnc2)C1 (stereo unspecified)	1.5	100.4	2.2	.	.
O=[N+]([O-])c1ccc(N2CCN(c3ccc(Cl)nn3)CC2)cc1NC1CC1	/	.	/	/	/
COc1ccc2oc(=O)c(-c3nnc(NCc4ccco4)s3)cc2c1	3.8	.	4.2	.	.
COc1ccc(C(=O)/C=C/C(=O)N(Cc2ccccc2OC)C(C(=O)NC2CCCCC2)c2ccncc2)c(O)c1 (stereo unspecified)	.	99	.	.	.
O=C(O)C1CC1C(=O)N1CCN(c2ccc(Cl)c(Cl)c2)CC1 (stereo unspecified)	.	87.8	.	.	.
C=CCN1C(=O)/C(=C/c2ccc(OC(C)=O)c(OCC)c2[N+](=O)[O-])SC1=S	/	91	/	.	.
Cc1cc(NC(=O)C(=O)c2cn(C)c3ccccc23)no1	/	.	/	.	.
CN(C(=O)c1ccc(OC2CCN(CCc3ccccc3)CC2)cc1)C1CCCCC1	/	91	/	/	/
CSc1nc(N(C)C)nc(N(C)C#N)n1	/	.	/	.	.
COc1ccc(CCn2c(N3CCN(C)CC3)nc3c2c(=O)[nH]c(=O)n3C)cc1	.	.	.	.	.
Cc1cccnc1NCc1ccc(O)c2ncccc12	2.5	58	3.9	.	.
SMILES	HCT116 PTEN-null	L major viab	HCT116 bCat-KO	PMI act	PMI act hi M6P
COc1cccc(C(=O)NCc2ccc3[nH]c(C)cc3c2)c1	/	.	/	.	.
CCOC(=O)c1c(NC(=S)Nc2ccccc2)sc2c1CC(C)(C)SC2	.	.	.	.	.
O=C1CC[C@@H](CN(Cc2ccccn2)Cc2nc(-c3ccc(C(F)(F)F)cc3)no2)N1	/	.	/	.	.
CCCN1CCc2c(sc(NC(=S)NC(=O)c3ccccc3)c2C#N)C1	/	.	/	.	2
Cc1ccccc1NC(=O)COC(=O)Cc1ccsc1	/	.	/	.	.
COC(=O)c1ccccc1NC(=S)NC(NC(=O)c1ccco1)C(Cl)(Cl)Cl (stereo unspecified)	.	.	.	.	.
Cc1cc(=O)oc2cc(OCC(=O)OC(C)C(=O)NC3CCCC3)ccc12 (stereo unspecified)	/	.	/	.	.
COc1ccccc1N1CCN(C(CNS(=O)(=O)c2cc(F)ccc2F)c2cccnc2)CC1 (stereo unspecified)	.	90	.	.	.
COc1cc2cc(CN(CCc3ccccc3C)C(=S)NCCCN(C)C)c(=O)[nH]c2cc1OC	1.8	78	2.2	.	.
Cc1ccc(Oc2nc(CN3CCOCC3)nc3sc4c(c23)CCC(C)C4)cc1 (stereo unspecified)	.	75.7	.	.	.
CN(C)CCNc1oc(COc2ccc(-c3ccccc3)cc2)nc1C#N	.	66	.	.	.
COc1ccc(N(CC(=O)Nc2nc3ccc(C)cc3s2)S(=O)(=O)c2c(C)nn(C)c2C)cc1	.	65.9	.	.	.
COc1ccc(C(=O)Nc2ccccc2C(=O)NC(Cc2ccc(O)cc2)C(=O)NNC(=O)c2ccccc2)cc1 (stereo unspecified)	.	62	.	.	.
O=C(CN1CCN(C2CCCCC2)CC1)NCCC1=CCCCC1	.	94	.	.	.
Cc1cc(N2CCCCCC2)nc2ccc(F)cc12	/	.	/	/	/
CC(C)c1csc(CN2CCN(CCc3ccccc3)C(CCO)C2)n1 (stereo unspecified)	/	89	/	.	.
CCOC(=O)c1c(NC(=O)CSc2ncccn2)sc2c1CCN(Cc1ccccc1)C2	.	99	.	.	.
O=C(O)CCN1C(=O)/C(=C\c2ccncc2)SC1=S	/	.	/	.	.
CN1C2C=C3C(C#N)=C(N)C(C#N)(C#N)C(c4ccc(Br)cc4)C3C1CC2 (stereo unspecified)	.	98	.	.	.
COc1ccc(C(=O)N(c2ccc(OC)cc2)S(=O)(=O)c2cccs2)cc1	.	77	.	.	.
O=C(Nc1nc(COc2ccccc2)cs1)C12CC3CC(CC(C3)C1)C2	.	100	.	.	.
CNc1ccc(Br)cc(C(=O)/C=C/c2cc(OC)ccc2OC)c1=O	.	89	.	.	.
CC(=O)Oc1ccc(/C=N/NS(=O)(=O)c2ccccc2)cc1	/	.	/	.	.
CCN(Cc1ccncc1)C(=S)Nc1c(C)cccc1C	.	.	.	.	.
Cc1cc2n(n1)C(c1ccc3c(c1)OCO3)Nc1c(C)cccc1-2 (stereo unspecified)	.	99	.	.	.
SMILES	HCT116 PTEN-null	L major viab	HCT116 bCat-KO	PMI act	PMI act hi M6P
Fc1ccc(COc2ccccc2C(=S)N2CCCC2)cc1	.	.	.	.	.
CCN1CCN(c2nc3c(c(=O)[nH]c(=O)n3C)n2CCCc2ccccc2)CC1	/	.	/	/	/
CCCCOc1ccc(OCCCC)c2c1NC1(N2)C(=O)N(C(C)=O)c2ccccc21	.	.	.	.	.
Cc1ccc(-n2cc(CNCCc3cscn3)c(-c3ccc(F)cc3)n2)cc1	/	74.6	/	.	.
CCOC(=O)C1CCN(Cc2ccc(C(=O)OC)cc2)CC1	.	95	.	.	.
Cc1ccc[n+](-c2[nH]c(=O)sc2/C=N/NC(=O)c2ccccc2[O-])c1	.	.	.	.	.
COc1ccc(NC(=O)Nc2ccc(Cc3ccncc3)cc2)cc1OC	.	96	.	.	.
CC1CN(c2nc3ccccn3c(=O)c2C=O)CC(C)O1 (stereo unspecified)	/	.	/	.	.
Cn1c(N)c(C(=O)COC(=O)[C@H](Cc2ccccc2)N2C(=O)c3ccccc3C2=O)c(=O)n(C)c1=O	.	.	.	.	.
